Experimental data from ChEMBL document CHEMBL4334452, “Monosaccharide Analogues of Anticancer Peptide R-Lycosin-I: Role of Monosaccharide Conjugation in Complexation and the Potential of Lung Cancer Targeting and Therapy” (J Med Chem, 2019).
pIC50: −log10 of the molar value. The source made the active and inactive calls. No cut-off for these calls is given here. *1 amine or outer side, *2 acyl side, *3 side chain or, on linkers, in order; H or OH if unused. Where a SMILES comes first, the peptide text is derived from it. The star is where a group is joined. NH(CH2)3O(βDGlc) = OC[C@H]1O[C@@H](OCCCN*)[C@H](O)[C@@H](O)[C@@H]1O; Glutaryl = O=C(CCCC(=O)[*:2])[*:1]

Legend:
A549 [1] = assay: Antitumor activity against human A549 cells expressing luciferase gene xenografted in Balb/c nu/nu mouse assessed as increase in apoptotic cells at 9 mg/kg, ip administered every 2 days for seven times measured on day 14 by TUNEL assay; type: functional, organism-based
Summary of the method: (§1)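 Male BALB/c nu/nu mice, 4-6 weeks old, carrying subcutaneous A549-luciferase xenografts in the right back. Dosing started when tumors reached 100-200 mm³ (day 0), five per group. Peptide was given at 9 mg/kg i.p. in 200 µL every other day for 7 doses; PBS served as control. Bioluminescent imaging on day 14; tumor size and body weight tracked. Tumors fixed in paraformaldehyde, paraffin-sectioned, TUNEL-stained.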

A549 [2] = assay: Potency index, ratio of compound effect to R-lycosin-I effect for antitumor activity against human A549 cells expressing luciferase gene xenografted in Balb/c nu/nu mouse at 3 mg/kg administered intratumorally; type: functional
[3] = Drug uptake in tumor of Balb/c nu/nu mouse xenografted with human A549 cells expressing luciferase gene at 9 mg/kg, ip measured after 6 hrs by fluorescence assay; type: ADME, organism-based, Neoplasm; conditions: in vivo
A549 [4] = assay: Antitumor activity against human A549 cells expressing luciferase gene xenografted in Balb/c nu/nu mouse assessed as reduction in tumor volume at 9 mg/kg, ip administered every 2 days for seven times measured on day 14 by bioluminescent imaging analysis; type: functional, organism-based; summary of the method: as §1
[5] = Drug uptake in GLUT1 knockout out human A549 cells at 12.5 uM measured after 2 hrs using FITC-labelled compound by fluorescence assay; type: ADME, cell-based; conditions: a549, 2 h
Summary of the method: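 FITC-labelled peptide at 12.5 µM for 2 h, given to A549 cells and to A549 GLUT1-RNAi knockdown cells. Total and fluorescent cells counted by automated cell counter; n=3.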

[6] = target: T1, Solute carrier family 2, facilitated glucose transporter member 1 (Homo sapiens) (UniProt P11166); assay: Binding affinity to GLUT1 in human A549 cells assessed as cytotoxicity by measuring cell viability at 12.5 uM measured after 2 hrs in presence of GLUT1 inhibitor STF-31 by CCK8 assay relative to control; type: cell-based
T1 sequence (whole entry): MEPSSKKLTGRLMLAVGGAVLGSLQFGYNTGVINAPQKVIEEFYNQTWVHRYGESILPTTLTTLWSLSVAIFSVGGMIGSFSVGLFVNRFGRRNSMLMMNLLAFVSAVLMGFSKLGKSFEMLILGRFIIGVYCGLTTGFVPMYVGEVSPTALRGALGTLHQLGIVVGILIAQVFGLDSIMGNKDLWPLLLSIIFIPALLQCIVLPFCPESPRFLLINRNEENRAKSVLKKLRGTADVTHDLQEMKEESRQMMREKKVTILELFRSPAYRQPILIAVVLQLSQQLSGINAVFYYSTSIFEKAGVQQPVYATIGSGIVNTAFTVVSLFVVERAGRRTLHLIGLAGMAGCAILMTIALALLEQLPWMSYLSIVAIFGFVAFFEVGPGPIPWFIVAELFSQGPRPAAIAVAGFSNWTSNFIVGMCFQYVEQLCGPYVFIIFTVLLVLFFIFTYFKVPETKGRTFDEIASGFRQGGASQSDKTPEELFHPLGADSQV
Summary of the method: (§2)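 A549 cells at 2×10^3/well, grown overnight, then preincubated 4 h in F12K/10% FBS with or without STF-31 (1 µM final). […] Incubated a further 2 h at 37 °C; viability by CCK-8.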

[7] = target: T1, Solute carrier family 2, facilitated glucose transporter member 1 (Homo sapiens); assay: Binding affinity to GLUT1 in human A549 cells assessed as cytotoxicity by measuring reduction in cell viability at 40 umol/L measured up to 48 hrs in presence of 10% serum by CCK8 assay relative to control; type: cell-based
HEK-293T = assay: Cytotoxicity against HEK293T cells at 12.5 uM measured after 2 hrs by LDH release assay; type: cell-based; conditions: human
[8] = Toxicity in Balb/c nu/nu mouse xenografted with human A549 cells expressing luciferase gene assessed as effect on liver at 9 mg/kg, ip administered every 2 days for seven times measured on day 14 by H and E staining based assay; type: organism-based; conditions: in vivo, 48 h
Summary of the method: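 Male BALB/c nu/nu mice bearing subcutaneous A549-luciferase xenografts received 9 mg/kg peptide i.p. (200 µL) every other day for seven doses, with a PBS control group of five. Heart, liver and kidney were fixed in 10% paraformaldehyde, sectioned and stained with H&E for histology.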

[9] = target: T1, Solute carrier family 2, facilitated glucose transporter member 1 (Homo sapiens); assay: Binding affinity to GLUT1 in human A549 cells assessed as cytotoxicity by measuring cell viability at 12.5 uM measured after 2 hrs in absence of GLUT1 inhibitor STF-31 by CCK8 assay relative to control; type: cell-based; summary of the method: as §2
[10] = Drug uptake in tumor of Balb/c nu/nu mouse xenografted with human A549 cells expressing luciferase gene at 3 mg/kg administered intratumorally measured after 6 hrs by fluorescence assay; type: ADME, organism-based, Neoplasm; conditions: in vivo, other
A549 [11] = assay: Inhibition of colony formation in human A549 cells at 4 uM supplemented with fresh medium containing compounds every 7 days for 15 days by crystal violet staining based assay; type: functional, cell-based
Summary of the method: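 Cells seeded at 300 per plate in 6-well plates; after 36 h exposed to 4 μM peptide, re-added after 7 days. Incubated 15 days total at 37°C, 5% CO2, then colonies stained with 2% crystal violet and quantified; n=3.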

A549 [12] = assay: Cytotoxicity against GLUT1 knockout out human A549 cells assessed as reduction in cell viability measured after 24 hrs by CCK8 assay; type: functional, cell-based; conditions: A549, 24 h
Summary of the method: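 A549 cells with GLUT1 knocked down by RNAi oligos, about 50% knockdown versus control oligos. Cells treated with a concentration series, read by 24-h serum-free CCK-8 viability, and an IC50 derived from the dose-response curve.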

[13] = target: T1, Solute carrier family 2, facilitated glucose transporter member 1 (Homo sapiens); assay: Binding affinity to GLUT1 in human A549 cells assessed as cytotoxicity by measuring reduction in cell viability at 12.5 uM measured after 2 hrs in absence of GLUT1 inhibitor STF-31 by CCK8 assay; type: cell-based; summary of the method: as §2

CC[C@H](C)[C@H](NC(=O)[C@H](Cc1ccccc1)NC(=O)[C@H](CCCNC(=N)N)NC(=O)[C@H](C)NC(=O)[C@@H](NC(=O)[C@H](CO)NC(=O)[C@H](CCCNC(=N)N)NC(=O)[C@H](CCSC)NC(=O)[C@H](C)NC(=O)[C@H](CCCNC(=N)N)NC(=O)[C@H](Cc1ccccc1)NC(=O)[C@H](Cc1c[nH]c2ccccc12)NC(=O)CNC(=O)[C@H](CCCNC(=N)N)NC(=O)CCCC(=O)NCCCO[C@@H]1O[C@H](CO)[C@@H](O)[C@H](O)[C@H]1O)[C@@H](C)CC)C(=O)N[C@@H](C)C(=O)N[C@@H](CCCNC(=N)N)C(=O)N[C@@H](CCC(=O)O)C(=O)N[C@@H](CCCNC(=N)N)C(=O)N[C@@H](CC(C)C)C(=O)N[C@@H](CCCNC(=N)N)C(=O)N[C@@H](CCC(=O)O)C(=O)N[C@@H](Cc1cnc[nH]1)C(=O)N[C@@H](CC(C)C)C(=O)O ({NH(CH2)3O(βDGlc)-Glutaryl}-RGWFRAMRSIARFIARERLREHL-OH)
Activity (A549 [1]): Active
Ratio (A549 [2]): 1.6
Drug uptake [3]: Active
Activity (A549 [4]): Active
Drug uptake [5]: Not Active
Activity [6]: 40%
Activity [7]: 80%
Activity (HEK-293T): Non-Toxic
Activity [8]: Non-Toxic
Activity [9]: 54%
Drug uptake [10]: Active
inhibition (A549 [11]): Active
pIC50 (A549 [12]): 4.87

CC[C@H](C)[C@H](NC(=O)[C@H](Cc1ccccc1)NC(=O)[C@H](CCCNC(=N)N)NC(=O)[C@H](C)NC(=O)[C@@H](NC(=O)[C@H](CO)NC(=O)[C@H](CCCNC(=N)N)NC(=O)[C@H](CCSC)NC(=O)[C@H](C)NC(=O)[C@H](CCCNC(=N)N)NC(=O)[C@H](Cc1ccccc1)NC(=O)[C@H](Cc1c[nH]c2ccccc12)NC(=O)CNC(=O)[C@@H](N)CCCNC(=N)N)[C@@H](C)CC)C(=O)N[C@@H](C)C(=O)N[C@@H](CCCNC(=N)N)C(=O)N[C@@H](CCC(=O)O)C(=O)N[C@@H](CCCNC(=N)N)C(=O)N[C@@H](CC(C)C)C(=O)N[C@@H](CCCNC(=N)N)C(=O)N[C@@H](CCC(=O)O)C(=O)N[C@@H](Cc1cnc[nH]1)C(=O)N[C@@H](CC(C)C)C(=O)O (H-RGWFRAMRSIARFIARERLREHL-OH)
Activity [13]: Active
